Experimental data: ChEMBL document CHEMBL1122297, “Stereospecific synthesis of chiral metabolites of ifosfamide and their determination in the urine” (J Med Chem, 1983); call rule not given here

How the values were obtained:
[1] = Active metabolite of ifosfamide determined in humans; A-Active; format: ADME; conditions: human
[2] = Metabolite of ifosfamide determined in urine; NF-Not found; format: ADME, tissue-based; conditions: human
[3] = Portion of holoxan excreted in the form of the metabolite from 1500 mL of urine on day 9 was determined in embryonal rhabdomyosarcoma patients treated with ifosfamide; format: ADME, tissue-based; conditions: human, in vivo
Outline: (§1)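 Patients received ifosfamide at 2 g per day for 10 days, and daily urine was collected. Urine from days 1 and 2 was dropped because it had been stored at room temperature. Solids were centrifuged off. Supernatant was examined by 31P NMR, and amounts were taken from the electronically integrated spectra.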

[4] = Portion of holoxan excreted in the form of the metabolite from 1600 mL of urine on day 10 was determined in embryonal rhabdomyosarcoma patients treated with ifosfamide; format: ADME, tissue-based; conditions: human, in vivo; outline: as §1
[5] = Portion of holoxan excreted in the form of the metabolite from 1700 mL of urine on day 5 was determined in embryonal rhabdomyosarcoma patients treated with ifosfamide; format: ADME, tissue-based; conditions: human, in vivo; outline: as §1
[6] = Portion of holoxan excreted in the form of the metabolite from 2310 mL of urine on day 4 was determined in embryonal rhabdomyosarcoma patients treated with ifosfamide; format: ADME, tissue-based; conditions: human, in vivo; outline: as §1
[7] = Percent ratio of the enantiomeric form (+)R extracted from the urine of alveolar rhabdomyosarcoma patients was determined; format: ADME, tissue-based; conditions: human
Outline: (§2)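 Patients were dosed with ifosfamide at 2 g per day for 10 days. Solids were centrifuged out of the urine. The supernatant was extracted with chloroform and with ethyl acetate before the enantiomeric composition was determined, because signals of parent drug and metabolite overlapped in crude concentrated urine.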

[8] = Percent ratio of the enantiomeric form (-)S extracted from the urine of alveolar rhabdomyosarcoma patients was determined; format: ADME, tissue-based; conditions: human; outline: as §2
[9] = Percent ratio of the enantiomeric form (-)S extracted from the urine of embryonal rhabdomyosarcoma patients was determined; format: ADME, tissue-based; conditions: human; outline: as §2
[10] = Quantity of the metabolite found in the urine of the embryonal rhabdomyosarcoma patients treated with ifosfamide from 1200 mL of urine tested on day 3; format: ADME, tissue-based; conditions: human; outline: as §1
[11] = Portion of holoxan excreted in the form of the metabolite from 1200 mL of urine on day 3 was determined in embryonal rhabdomyosarcoma patients treated with ifosfamide; format: ADME; conditions: human, in vivo; outline: as §1
[12] = Portion of holoxan excreted in the form of the metabolite from 1300 mL of urine on day 6 was determined in embryonal rhabdomyosarcoma patients treated with ifosfamide; format: ADME; conditions: human, in vivo; outline: as §1
[13] = Portion of holoxan excreted in the form of the metabolite from 1300 mL of urine on day 8 was determined in embryonal rhabdomyosarcoma patients treated with ifosfamide; format: ADME; conditions: human, in vivo; outline: as §1
[14] = Quantity of the metabolite found in the urine of the embryonal rhabdomyosarcoma patients treated with ifosfamide from 1200 mL of urine tested on day 7; format: ADME; conditions: human; outline: as §1
[15] = Quantity of the metabolite found in the urine of the embryonal rhabdomyosarcoma patients treated with ifosfamide from 1300 mL of urine tested on day 6; format: ADME; conditions: human; outline: as §1
[16] = Quantity of the metabolite found in the urine of the embryonal rhabdomyosarcoma patients treated with ifosfamide from 1300 mL of urine tested on day 8; format: ADME, tissue-based; conditions: human; outline: as §1
[17] = Quantity of the metabolite found in the urine of the embryonal rhabdomyosarcoma patients treated with ifosfamide from 1500 mL of urine tested on day 9; format: ADME; conditions: human; outline: as §1
[18] = Quantity of the metabolite found in the urine of the embryonal rhabdomyosarcoma patients treated with ifosfamide from 1600 mL of urine tested on day 10; format: ADME; conditions: human; outline: as §1
[19] = Quantity of the metabolite found in the urine of the embryonal rhabdomyosarcoma patients treated with ifosfamide from 1700 mL of urine tested on day 5; format: ADME; conditions: human; outline: as §1
[20] = Quantity of the metabolite found in the urine of the embryonal rhabdomyosarcoma patients treated with ifosfamide from 2310 mL of urine tested on day 4; format: ADME; conditions: human; outline: as §1
[21] = Percent ratio of the enantiomeric form (+)R extracted from the urine of embryonal rhabdomyosarcoma patients was determined; format: ADME; conditions: human; outline: as §2
[22] = Portion of holoxan excreted in the form of the metabolite from 1200 mL of urine on day 7 was determined in embryonal rhabdomyosarcoma patients treated with ifosfamide; format: ADME; conditions: human, in vivo; outline: as §1

| Compound | Activity [1] | Activity [2] | Excretion [3] | Excretion [4] | Excretion [5] | Excretion [6] | Extraction [7] | Extraction [8] | Quantity [10] | Excretion [11] | Excretion [12] | Excretion [13] | Quantity [14] | Quantity [15] | Quantity [16] | Quantity [17] | Quantity [18] | Quantity [19] | Quantity [20] | Excretion [22] | other results |
| --- | --- | --- | --- | --- | --- | --- | --- | --- | --- | --- | --- | --- | --- | --- | --- | --- | --- | --- | --- | --- | --- |
| O=CCCOP(=O)(NCCCl)NCCCl | Active | Not found |  |  |  |  |  |  |  |  |  |  |  |  |  |  |  |  |  |  |  |
| O=P(O)(NCCCl)NCCCl [PALIFOSFAMIDE] | Active | Not found |  |  |  |  |  |  |  |  |  |  |  |  |  |  |  |  |  |  |  |
| NP1(=O)OCCCN1CCCl (stereo not drawn) |  |  | 100% | 61% | 40.2% | 65.5% | 13% | 87% | 64 mg | 39.8% | 91.5% | 61.7% | 180 mg | 243 mg | 130 mg | 231 mg | 160 mg | 95 mg | 163 mg | 74% | Extraction [9]: 73%; Extraction [21]: 27% |
| O=P1(NCCCl)OCCCN1CCCl (stereo not drawn) [IFOSFAMIDE] |  |  | 100% | 61% | 40.2% | 65.5% | 57% | 43% | 348 mg | 39.8% | 91.5% | 61.7% | 432 mg | 500 mg | 494 mg | 1100 mg | 421 mg | 200 mg | 442 mg | 74% | Extraction [9]: 45%; Extraction [21]: 55% |
| O=C1CCOP(=O)(NCCCl)N1CCCl (stereo not drawn) [4-KETOIFOSFAMIDE] |  |  | 100% | 61% | 40.2% | 65.5% |  |  | 44 mg | 39.8% | 91.5% | 61.7% | 84 mg | 136 mg | 78 mg | 24 mg | 66 mg | 81 mg | 34 mg | 74% |  |
| O=P1(NCCCl)OCCC(O)N1CCCl (stereo not drawn) [ALDOIFOSFAMIDE] | Active | Not found |  |  |  |  |  |  |  |  |  |  |  |  |  |  |  |  |  |  |  |
| O=C(O)CCOP(=O)(NCCCl)NCCCl |  |  | 100% | 61% | 40.2% | 65.5% |  |  | 70 mg | 39.8% | 91.5% | 61.7% | 312 mg | 348 mg | 56 mg | 186 mg | 130 mg | 70 mg | 62 mg | 74% |  |
| O=P1(NCCCl)NCCCO1 (stereo not drawn) |  |  | 100% | 61% | 40.2% | 65.5% | 72% | 28% | 198 mg | 39.8% | 91.5% | 61.7% | 348 mg | 434 mg | 338 mg | 310 mg | 320 mg | 258 mg | 432 mg | 74% | Extraction [9]: 55%; Extraction [21]: 45% |
